Measurements pooled from the literature.
Each line is one published result; the experiments were not run side by side.
Target: Serine/threonine-protein kinase 17B (STK17B, Homo sapiens, UniProt O94768)
Residues used in one study (O94768 1-372): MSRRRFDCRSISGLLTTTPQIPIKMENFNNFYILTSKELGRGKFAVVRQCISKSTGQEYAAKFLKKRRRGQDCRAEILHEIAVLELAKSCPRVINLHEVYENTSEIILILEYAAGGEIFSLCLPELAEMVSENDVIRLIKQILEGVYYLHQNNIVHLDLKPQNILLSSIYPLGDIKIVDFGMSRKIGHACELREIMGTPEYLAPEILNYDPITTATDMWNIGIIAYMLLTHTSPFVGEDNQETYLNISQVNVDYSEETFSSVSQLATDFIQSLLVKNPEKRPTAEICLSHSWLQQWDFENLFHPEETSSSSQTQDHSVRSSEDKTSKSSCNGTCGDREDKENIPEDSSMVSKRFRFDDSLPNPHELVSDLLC

O=C(NCCCN1CCOCC1)c1ccc(Nc2ncc(Cl)c(-c3ccc(Cl)s3)n2)cc1  remaining binding (binding; competition with immobilised ligand; 1 µM): 0.45%
CN(CCCC(F)(F)F)c1nccc(-c2cnn3ncccc23)n1  remaining binding (binding; 1 µM): 100%
CNC(=O)[C@@H]1CC[C@@H](n2c(-c3ccc4cnccc4c3)nc3ccc(C(=O)NCc4cccc(C(N)=O)c4)cc32)C1  remaining binding (binding; competition with immobilised ligand; 1 µM): 99%
CC(C)CC(=O)N1CCc2nc(-c3ccc(Br)cc3)nc(N(C)Cc3ccccc3)c2C1  remaining binding (cell-free assay; competition with immobilised ligand; 0.1 µM): 91%
CN(C)c1nccc(-c2cnn3ncccc23)n1  remaining binding (binding; 1 µM): 100%
Cc1cnc(Nc2ccc(C(=O)N3CCC(N4CCCC4)CC3)cc2)nc1-c1cc2ccccc2s1  remaining binding (binding; competition with immobilised ligand; 1 µM): 0%
O=C(NCc1ncc(C(F)(F)F)cc1Cl)c1ccc2c(c1)C1(CCS(=O)(=O)CC1)[C@H](C1CC1)N2S(=O)(=O)c1ccc(F)cc1  remaining binding (cell-free assay; competition with immobilised ligand; 1 µM): 85%
C=CC(=O)N1CCC(C(=O)NCC(=O)N2CCN(c3nc(-c4cnc(N)nc4C(F)F)nc(N4CCOCC4)n3)CC2)CC1  remaining binding (binding; competition with immobilised ligand; 1 µM): 97%
CCCOc1ccc([C@H]2[C@H](C(=O)O)[C@@H](c3ccc4c(c3)OCO4)CN2CC(=O)Nc2c(CC)cccc2CC)cc1  remaining binding (cell-free assay; competition with immobilised ligand; 1 µM): 91%
O=C(c1ccc(Nc2ncc(Cl)c(-c3cc4ccccc4s3)n2)cc1)N1CCC(N2CCCC2)CC1  remaining binding (binding; competition with immobilised ligand; 1 µM): 0%
COc1ccnn2ncc(-c3ccnc(N(C)C)n3)c12  remaining binding (binding; 1 µM): 100%
CCCCN(CCCC)C(=O)CN1C[C@H](c2cc(OC)c3c(c2)OCO3)[C@@H](C(=O)O)[C@@H]1CC(C)(C)CCC  remaining binding (cell-free assay; competition with immobilised ligand; 1 µM): 100%
N[C@@H]1CCN(c2nccc(-c3cnn4ncccc34)n2)C1  remaining binding (binding; 1 µM): 100%
O=C(NCC1CCOCC1)c1n[nH]cc1NC(=O)c1c(F)cccc1F  remaining binding (binding; competition with immobilised ligand; 1 µM): 91%
C[C@H]1CCN(c2nccc(-c3cnn4ncccc34)n2)C1  remaining binding (binding; 1 µM): 93%
CCN1CCN(Cc2ccc(C(=O)Nc3ccc(C)c(Oc4ccc5c(c4)CC(=O)N5)c3)cc2C(F)(F)F)CC1  remaining binding (binding; competition with immobilised ligand; 1 µM): 100%
C[C@@H]1CN(c2cc(-c3n[nH]c4ccc(OC5(C)CC5)cc34)ncn2)C[C@H](C)O1  remaining binding (cell-free assay; competition with immobilised ligand; 0.1 µM): 96%
Nc1ncc2c(n1)-c1c([nH]c3ccc(C#CC4CC4)cc13)CCCC2  remaining binding (binding; competition with immobilised ligand; 1 µM): 96%
Cc1cnn2ncc(-c3ccnc(N(C)C)n3)c2c1  remaining binding (binding; 1 µM): 100%
Cn1cc(Cl)c2c(Oc3c(F)cc(Nc4cc(Cl)nc(N)n4)cc3F)ccnc21  remaining binding (cell-free assay; competition with immobilised ligand; 0.1 µM): 84%
CN(c1nccc(-c2cnn3ncccc23)n1)C1CC1  remaining binding (binding; 1 µM): 100%
CNC(=O)Nc1ccc2c(c1)[C@@]1(CC2)OC(=O)N(CC(=O)N(Cc2ccc(F)cc2)[C@@H](C)C(F)(F)F)C1=O  remaining binding (cell-free assay; competition with immobilised ligand; 1 µM): 77%
